Experimental data from different studies.
Compare with care: the assays were run in different laboratories.
Target: Serine/threonine-protein kinase 32C (STK32C, Homo sapiens, UniProt Q86UX6)

| SMILES | assay | conditions | remaining binding [%] |
| --- | --- | --- | --- |
| CC1CCCN1c1nccc(-c2cnn3ncccc23)n1 (centres unmarked) | binding | 1 µM | 100 |
| CC1=C(C#N)C(c2ccc3c(c2)c(NC(=O)c2ccccc2C)nn3C)C(C#N)=C(C)N1 | cell-free assay, competition with immobilised ligand | 1 µM | 79 |
| Cc1cnn2ncc(-c3ccnc(N(C)C)n3)c2c1 | binding | 1 µM | 100 |
| O=C(NCCCN1CCOCC1)c1ccc(Nc2nccc(-c3cc4ccccc4s3)n2)cc1 | binding, competition with immobilised ligand | 1 µM | 92 |
| C[C@@H](c1ccc(-n2cnc3c(N)ncnc32)cc1)N1CCc2nn(C)c(Cc3ccccc3)c2C1=O | binding, competition with immobilised ligand | 0.1 µM | 89 |
| C[C@@H]1CN(c2ccc3ncc(-c4ccc5[nH]nc(C6CC6)c5c4)n3n2)C[C@H](C)O1 | binding, competition with immobilised ligand | 50 nM | 85 |
| CC(C)(C)c1ccc(-c2nc(CBr)nn2-c2cccc(O)c2)cc1 | cell-free assay, competition with immobilised ligand | 10 µM | 54 |
| CNC(=O)Nc1ccc2c(c1)[C@@]1(CC2)OC(=O)N(CC(=O)N(Cc2ccc(F)cc2)[C@@H](C)C(F)(F)F)C1=O | cell-free assay, competition with immobilised ligand | 1 µM | 100 |
| C[C@@H]1CCN(c2nccc(-c3cnn4ncccc34)n2)C1 | binding | 1 µM | 83 |
| O=C(NCCCN1CCOCC1)c1ccc(Nc2ncc(Cl)c(-c3ccc(Cl)s3)n2)cc1 | binding, competition with immobilised ligand | 1 µM | 100 |
| Nc1ncc2c(n1)-c1c([nH]c3ccc(C#CC4CC4)cc13)CCCC2 | binding, competition with immobilised ligand | 1 µM | 100 |
| c1cnn2ncc(-c3ccnc(N4CCC45COC5)n3)c2c1 | binding | 1 µM | 68 |
| N#Cc1ccccc1CSc1nnc2c(n1)[nH]c1ccccc12 | binding, competition with immobilised ligand | 10 µM | 83 |
| N[C@H]1CCN(c2nccc(-c3cnn4ncccc34)n2)C1 | binding | 1 µM | 97 |
| Cc1c(NC(=O)c2cc(C(N)=O)nc3cc(F)ccc23)c(C(F)(F)F)nn1Cc1ccc(C#N)cc1 | binding, competition with immobilised ligand | 1 µM | 69 |
| O=C(Nc1c[nH]nc1C(=O)NC1CCNCC1)c1cc(F)cc(F)c1 | binding, competition with immobilised ligand | 1 µM | 97 |
| O=C(N[C@H]1CCCCC/C=C\C2C[C@@]2(C(=O)O)NC(=O)[C@@H]2C[C@@H](Oc3ccncc3)CN2C1=O)OC1CCCC1 (some centres unmarked) | binding, competition with immobilised ligand | 1 µM | 100 |
| CN(CCCC(F)(F)F)c1nccc(-c2cnn3ncccc23)n1 | binding | 1 µM | 65 |
| CNC(=O)[C@@H]1CC[C@@H](n2c(-c3ccc4cnccc4c3)nc3ccc(C(=O)NCc4cccc(C(N)=O)c4)cc32)C1 | binding, competition with immobilised ligand | 1 µM | 93 |
| CCN1CCN(Cc2ccc(C(=O)Nc3ccc(C)c(Oc4ccc5c(c4)CC(=O)N5)c3)cc2C(F)(F)F)CC1 | binding, competition with immobilised ligand | 1 µM | 100 |
| CC(=O)N1CCC(c2ccc(C(=O)NC(=N)N)cc2C(F)(F)F)CC1 | cell-free assay, competition with immobilised ligand | 1 µM | 100 |
| FC(F)(F)Oc1cccc(-c2cnc3ccc(-c4ccncc4)nn23)c1 | binding, competition with immobilised ligand | 5 µM | 89 |
| Cc1nc(Cc2cccc(C(F)(F)F)c2)sc1-c1ccc(C(N)=O)nc1 | cell-free assay, competition with immobilised ligand | 1 µM | 87 |
| Cc1cnc(Nc2ccc(C(=O)N3CCC(N4CCCC4)CC3)cc2)nc1-c1cc2ccccc2s1 | binding, competition with immobilised ligand | 1 µM | 100 |
| F[C@@H]1CCN(c2nccc(-c3cnn4ncccc34)n2)C1 | binding | 1 µM | 89 |
| C[C@@H]1CN(c2cc(-c3nn(C)c4ccc(OC5(C)CC5)cc34)ncn2)C[C@H](C)O1 | cell-free assay, competition with immobilised ligand | 1 µM | 100 |
